# Hits are enriched below; roughly 2.1% of the tested compounds scored in any of these assays.
# zVAD death inh = blocks zVAD induced death of L929 cells; L929 zVAD necroptosis rescue, ATP luminescence, 24 h; with zVAD 60 µM; AID 1377; viability rescue, % at 10 µM; 220,000 tested, 0.38% active;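 active means activation, scaled between plate controls, above about 75%, limit read from the data; inactive means activation under that limit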;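 further: 0% = zVAD with DMSO and 100% = DMSO alone without zVAD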
# STAT1 blocker = reduces IFN-gamma driven STAT1 reporter signal; NIH 3T3 STAT1-luciferase reporter, luminescence; inhibition, % at 5.5 µM; 200,000 tested, 0.35% active;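 active means inhibition above a set limit, the mean inhibition across all tested compounds plus 3 SD, cut at about 34% in these data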;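 further: 0% = IFN-gamma with DMSO and 100% = IFN-gamma with 300 µM nifuroxazide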
# TNF death inh = TNF-alpha cell death inhibition in Jurkat FADD-/- cells. Jurkat FADD-/- TNF necroptosis rescue, ATP luminescence, 24 h; 0 = TNF only, 100 = no-TNF cells. activation (protection from cell death), % at 10 µM. 220,000 tested, 0.068% active. AID 463075;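 active means activation, meaning protection from cell death, of at least 50% relative to plate controls; inactive means activation below 50%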;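 further: necroptosis triggered by 40 ng/mL TNF-alpha added together with compound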
# STAT3 blocker = STAT3 signaling inhibition. inhibition, % at 5.5 µM. U3A cells, IL-6 STAT3-luciferase reporter, luminescence; host cell line lacks STAT1. 190,000 tested, 0.89% active;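 active means inhibition above the mean inhibition across all screened compounds plus 3 SD, cut at about 44% in these data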;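 further: 0% = DMSO only wells and 100% = 100 µM nifuroxazide control wells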
# STAT3 activator = increases IL-6 driven STAT3 reporter signal | 190,000 tested, 0.91% active | U3A cells, IL-6 STAT3-luciferase reporter, luminescence; 100% = signal with IL-6 EC80 alone | AID 871 | activation (% of control), % at 5.6 µM;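 active means activation above the screen-wide mean of compound activation plus 3 SD, cut at about 130% in these data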;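 further: 0% = background luminescence of wells with medium and substrate only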
#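 Material: human U3A cells carrying STAT3-luciferase construct. Measured by: reporter luminescence signal. Timing: compound 1 h, then IL-6 6 h at 37 °C.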
# zVAD death conf = confirmed blocker of zVAD induced death in L929 cells; L929 zVAD-induced necroptosis rescue, ATP luminescence, 24 h; activation (protection from necroptosis), % at 10 µM; 760 tested, 16% active; shares compounds with zVAD death inh; AID 463117;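 active means mean protection from necroptosis of at least 50% over duplicate tests; inactive means mean protection below 50%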;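 further: 0% = cells with zVAD alone and 100% = vehicle cells without zVAD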
# The depositor's hits bear a star; x = no result given.
SMILES,zVAD death inh,STAT1 blocker,TNF death inh,STAT3 blocker,STAT3 activator,zVAD death conf
O=C(Nc1ccc(Cl)cc1)Nc1cnccn1,76*,-16,0,24,82,7
O=C(NC(=S)Nc1cccc(NC(=O)c2ccc(Cl)cc2Cl)c1)c1cccs1,77*,1,-1,3,93,35
O=C(CCl)N1c2ccccc2OCC1c1ccccc1 (centres undefined),90*,-1,-15,-5,104,3
COc1ccc(OC)c(NC(=O)CC2SC(=NCc3ccccc3)NC2=O)c1 (centres undefined),2,7,1,0,103,x
C=CCN1C(=O)/C(=C2/Sc3ccccc3N2C)SC1=Nc1c(C)n[nH]c1C,0,-1,-1,16,89,x
CCC(=O)Nc1nc2cc(OC)ccc2s1,88*,-44,-2,6,100,29
CC(=O)C1=C(C)NC(SCC(=O)Nc2nccs2)=C(C#N)C1c1ccccc1Cl (centres undefined),82*,-22,15,-2,102,3
CSc1ccc(/C=N/NC(=O)CNc2cccc3ccccc23)cc1,0,-1,0,-25,121,x
O=C(Nc1ccc(SC(F)F)cc1)C1=COCCO1,0,-35,-2,18,87,x
Oc1ccc(/C=N/Nc2ncc(Br)cn2)c(O)c1,92*,-13,31,13,93,3
CCOC(=O)c1sc(NC(=O)CCC(=O)O)nc1C,2,-6,1,2,101,x
CC1(C(=O)NNC(=S)NCc2ccco2)CC1(Cl)Cl (centres undefined),1,6,1,8,98,x
CN(C)S(=O)(=O)c1cc(NC(=O)[C@H](Cc2ccccc2)N2C(=O)c3ccccc3C2=O)ccc1Cl,1,-8,1,-7,107,x
CC(=O)OC(Cn1nc(C)cc1C)c1ccccc1 (centres undefined),0,14,-2,3,106,x
CNc1ncc(C(=O)c2ccc(F)cc2)s1,85*,-29,7,-10,107,4
COc1cc(/C=N/n2cnnc2-n2nc(C)cc2C)cc([N+](=O)[O-])c1O,-1,x,1,x,x,x
c1ccc(-c2ccccc2-c2nc(-c3ccncc3)no2)cc1,1,-2,10,-27,124,x
Cc1ccc(NC(=O)Nc2ccc3c(c2)OCO3)nc1,77*,-52,7,4,97,1
CCOc1ccccc1NC(=O)Nc1cnccn1,80*,-9,-2,20,86,2
CCC(C)(C)c1ccc(Oc2cccc(C(=O)O)c2)cc1,1,x,0,x,x,x
CCNC(=S)NNC(=O)c1cc(-c2cccc(OC)c2)nc2ccccc12,x,2,-7,16,86,x
O=C(CCCC(=O)N(CC(=O)NC1CCCC1)Cc1ccc(F)cc1)Nc1ccccn1,1,-2,0,-1,103,x
O=C(Nc1nc2ccc(F)cc2s1)c1cccs1,1,-60,-4,19,87,x
O=C(C1=C[C@H](c2csc3ccccc23)C[C@H](OCCCCO)O1)N1CCOCC1,0,0,1,x,x,x
CCC(=O)Nc1ccc2c(c1)ncn2-c1ccccc1C,1,2,1,9,94,x
SMILES,zVAD death inh,STAT1 blocker,TNF death inh,STAT3 blocker,STAT3 activator,zVAD death conf
O=C(Nc1ccc(-c2csc(Nc3ccc(Cl)cc3)n2)cc1)c1cccc(C(F)(F)F)c1,82*,x,8,x,x,39
CCOc1ccc2nc(NC(=O)COC)sc2c1,60,-43,1,19,89,x
COc1cc(/C=N/Nc2nc3ccccc3[nH]2)cc(Br)c1OCC(=O)N(C)C,75*,-8,64*,19,88,60*
COc1ccc(Cl)c(NC(=O)Cn2nnc(-c3ccccc3N)n2)c1,1,-2,2,4,101,x
O=C(CNc1ccc(Cl)cc1)c1ccc(Br)cc1,4,-24,-1,14,92,x
C(=N/Nc1nccs1)/c1cccnc1,78*,-15,7,11,100,4
COC(=O)c1ccccc1NC(=O)Nc1cnccn1,x,-8,1,-7,109,x
N/C(=N\NC(=O)Nc1ccc(Cl)cc1)c1ccccn1,81*,x,1,x,x,3
